Activity calls are given as the source filed them. No cut-off for these calls is given here.
Tests used:
Leishmania donovani [1] = assay: Antileishmanial activity against Leishmania donovani MHOM/IN/80/Dd8 promastigotes transfected with luciferase reporter gene assessed as inhibition of promastigotes growth incubated for 72 hrs by Steady-Glo reagent based luminescence analysis; type: functional, organism-based; conditions: for IC50: MHOM/IN/80/Dd8, 72 h
Summary of the method: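 Luciferase-transgenic L. donovani promastigotes kept under G418 (20 μg mL⁻¹) in Medium 199 with 10% FCS at 25 ± 1 °C. Late-log cells seeded at 5×10⁵ per well with serial dilutions in DMSO for 72 h, DMSO controls run alongside. Luminescence read with Steady-Glo. % inhibition = (N−n)/N×100 vs untreated. IC50 by probit analysis, mean ± SD of three assays.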

Leishmania donovani [2] = assay: Antileishmanial activity against Leishmania donovani MHOM/IN/80/Dd8 amastigotes infected in mouse J774.A1 cells assessed as inhibition of amastigotes growth incubated for 48 hrs by Steady-Glo reagent based luminescence analysis; type: functional, organism-based; conditions: for IC50: MHOM/IN/80/Dd8, J774.A1, 48 h
Summary of the method: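 J774A cells (2×10⁵ per well, RPMI-1640 with 15% FCS) incubated 24 h at 37 °C in CO2, then infected with stationary-phase luciferase promastigotes (2×10⁶ per well) to give amastigotes. Compound added in fresh medium for 48 h at 37 °C. Medium replaced by PBS, Steady-Glo luminescence read, % inhibition vs untreated. IC50 by probit analysis, mean ± SD of three assays.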

[3] = Cytotoxicity against mouse J774.A1 cells assessed as reduction in cell growth incubated for 48 hrs by MTT assay; type: toxicity, cell-based
Summary of the method: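 J774A cells seeded at 0.2 million per well, incubated overnight at 37 °C with 5% CO2, then exposed to compound dilutions in DMSO (DMSO controls) for 48 h. Viability by MTT formazan, OD at 600 nm against blank. CC50 is the concentration giving 50% viability loss vs medium-only cells, from probit analysis. Mean ± SD of three assays.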

[4] = Selectivity index, ratio of CC50 for cytotoxicity against mouse J774.A1 cells to IC50 for antileishmanial activity against Leishmania donovani MHOM/IN/80/Dd8 amastigotes infected in mouse J774.A1 cells; type: toxicity, cell-based; conditions: read-out: Ratio CC50/IC50
Summary of the method: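 SI = CC50 in J774A cells (MTT, 48 h) divided by IC50 against intracellular amastigotes (luciferase, 48 h). Both values are means of three independent assays.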

Brugia malayi = assay: Antifilarial activity against Brugia malayi assessed as reduction in worm viability by measuring inhibition of MTT reduction at 50 to 100 uM incubated for 24 hrs by MTT assay relative to control; type: functional; conditions: dose 50-100 µM
Plasmodium falciparum = assay: Antimalarial activity against Plasmodium falciparum 3D7; type: functional, organism-based
[5] = Stability of compound in simulated intestinal fluid assessed as parent compound remaining at pH 6.8 measured for 120 mins by LC-MS/MS analysis; type: ADME; conditions: read-out: Stability
Summary of the method: (§1)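 Simulated fluids prepared to USP (SGF pH 1.2, SIF pH 6.8, SPF pH 7.4) and hamster plasma pre-incubated at 37 ± 2 °C for 15 min in a shaking water bath, then spiked with compound. Aliquots taken at intervals up to 120 min, quenched with acetonitrile, vortexed and centrifuged. Remaining analyte quantified by LC-MS/MS.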

[6] = Stability of compound in simulated gastric fluid assessed as parent compound remaining at pH 1.2 measured for 120 mins by LC-MS/MS analysis; type: ADME; conditions: read-out: Stability; summary of the method: as §1
[7] = Stability of compound in simulated physiological fluid assessed as compound remaining at pH 7.4 measured for 120 mins by LC-MS analysis; type: physicochemical; conditions: read-out: Stability; summary of the method: as §1
[8] = Stability of compound in golden hamster plasma assessed as compound remaining measured for 120 mins by LC-MS analysis; type: ADME, cell-free, Mesocricetus auratus; conditions: read-out: Stability; summary of the method: as §1
[9] = Cmax in golden hamster at 50 mg/kg, po measured after 5 mins to 24 hrs by LC-MS/MS analysis; type: ADME, organism-based, Mesocricetus auratus; set-up: dose 50 mg/kg, time upper 1440 min, time lower 5 min, route po; conditions: in vivo
Summary of the method: (§2)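 Golden hamsters fasted before dosing, oral 50 mg kg⁻¹. Retro-orbital blood drawn under anesthesia from 5 min to 24 h, spun at 6000g for 20 min, plasma stored at -80 °C. Protein precipitation with acetonitrile containing carbamazepine IS (3 ng mL⁻¹). LC-MS/MS on C18 column, isocratic 90% acetonitrile, positive mode, transition m/z 375.2/198.3. Parameters from non-compartmental analysis.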

[10] = Tmax in golden hamster at 50 mg/kg, po measured after 5 mins to 24 hrs by LC-MS/MS analysis; type: ADME, organism-based, Mesocricetus auratus; conditions: in vivo, time 5-1440 min; summary of the method: as §2
[11] = AUC in golden hamster at 50 mg/kg, po measured after 5 mins to 24 hrs by LC-MS/MS analysis; type: ADME, organism-based, Mesocricetus auratus; set-up: time lower 5 min, dose 50 mg/kg, time upper 1440 min, route po; conditions: in vivo; summary of the method: as §2
[12] = Half life in golden hamster at 50 mg/kg, po measured after 5 mins to 24 hrs by LC-MS/MS analysis; type: ADME, organism-based, Mesocricetus auratus; conditions: in vivo, time 5-1440 min; summary of the method: as §2
[13] = Clearance in golden hamster at 50 mg/kg, po measured after 5 mins to 24 hrs by LC-MS/MS analysis; type: ADME, organism-based, Mesocricetus auratus; conditions: in vivo, time 5-1440 min; summary of the method: as §2
[14] = Volume of distribution in golden hamster at 50 mg/kg, po measured after 5 mins to 24 hrs by LC-MS/MS analysis; type: ADME, organism-based, Mesocricetus auratus; conditions: in vivo, time 5-1440 min; summary of the method: as §2
[15] = MRT in golden hamster at 50 mg/kg, po measured after 5 mins to 24 hrs by LC-MS/MS analysis; type: ADME, organism-based, Mesocricetus auratus; conditions: in vivo, time 5-1440 min; summary of the method: as §2

Row | SMILES | IC50 (Leishmania donovani [1]) | IC50 (Leishmania donovani [2]) | CC50 at 48 h [3] | selectivity ratio [4] | further results
1 | C#CCNC1=C(Cl)C(=O)OC1O (stereo not given) | ≥ 50 µM | 11.3 µM | 97.2 µM | 8.56 | inhibition (INH) (Brugia malayi): 65%
2 | O=C1OC(O)C(NCc2cn(-c3ccccc3Oc3ccccc3)nn2)=C1Cl (stereo not given) | ≥ 50 µM | ≥ 20 µM | – | – | IC50 (Plasmodium falciparum): 4.65 µM
3 | O=C1OC(O)C(NCc2cn(-c3ccc(F)c(C(F)(F)F)c3)nn2)=C1Cl (stereo not given) | 30.6 µM | 9.02 µM | 136 µM | 15 | –
4 | Cc1ccc(C)c(-n2cc(CNC3=C(Cl)C(=O)OC3O)nn2)c1 (stereo not given) | ≥ 50 µM | ≥ 50 µM | – | – | IC50 (Plasmodium falciparum): 4.57 µM
5 | CCCCc1ccc(-n2cc(CNC3=C(Cl)C(=O)OC3O)nn2)cc1 (stereo not given) | ≥ 50 µM | – | – | – | inhibition (Leishmania donovani [2]): inactive
6 | COc1cc(-n2cc(CNC3=C(Cl)C(=O)OC3O)nn2)cc(OC)c1OC (stereo not given) | ≥ 100 µM | 11.3 µM | 84.8 µM | 7.5 | –
7 | CCCCCCCCCCCCCCCCOP(=O)([O-])OCC[N+](C)(C)C [MILTEFOSINE] | – | 9.42 µM | 52.1 µM | 5.53 | –
8 | Cc1ccc(-n2cc(CNC3=C(Cl)C(=O)OC3O)nn2)cc1C (stereo not given) | 32.5 µM | 10.1 µM | 93.5 µM | 9.27 | inhibition (INH) (Brugia malayi): 52%
9 | COc1ccc(-n2cc(CNC3=C(Cl)C(=O)OC3O)nn2)cc1 (stereo not given) | ≥ 50 µM | ≥ 25 µM | – | – | IC50 (Plasmodium falciparum): 4.9 µM
10 | O=C1OC(O)C(NCc2cn(-c3ccc(F)c(F)c3)nn2)=C1Cl (stereo not given) | ≥ 50 µM | 8.4 µM | 172 µM | 20.5 | IC50 (Plasmodium falciparum): 3.65 µM; remaining at 2 h [5]: ≥ 70%; remaining at 2 h [6]: ≥ 70%; remaining at 2 h [7]: ≥ 70%; remaining at 2 h [8]: ≥ 70%; Cmax [9]: 1110 ng/mL; Tmax [10]: 2 h; AUC [11]: 4500 ng·h/mL; half-life [12]: 2.15 h; CL/F [13]: 207 mL/min/kg; Vd [14]: 38.15 L/kg; MRT [15]: 3.64 h
11 | O=C1OC(O)C(NCc2cn(-c3ccc4c(c3)OCO4)nn2)=C1Cl (stereo not given) | ≥ 50 µM | ≥ 50 µM | – | – | IC50 (Plasmodium falciparum): 4.34 µM; inhibition (INH) (Brugia malayi): 52%
12 | CC(C)(C)c1ccc(-n2cc(CNC3=C(Cl)C(=O)OC3O)nn2)cc1 (stereo not given) | ≥ 50 µM | ≥ 25 µM | – | – | IC50 (Plasmodium falciparum): 4.4 µM
13 | O=C1OC(O)C(NCc2cn(-c3cccc(C(F)(F)F)c3)nn2)=C1Cl (stereo not given) | 32.4 µM | 8.45 µM | 102 µM | 12.1 | –
14 | Cc1cc(C)c(-n2cc(CNC3=C(Cl)C(=O)OC3O)nn2)c(C)c1 (stereo not given) | ≥ 50 µM | ≥ 20 µM | – | – | –
15 | COc1ccc(-n2cc(CNC3=C(Cl)C(=O)OC3O)nn2)cc1OC (stereo not given) | – | – | – | – | inhibition (Leishmania donovani [1]): inactive; inhibition (Leishmania donovani [2]): inactive
16 | O=C1OC(O)C(NCc2cn(-c3ccccc3)nn2)=C1Cl (stereo not given) | ≥ 50 µM | – | – | – | inhibition (Leishmania donovani [2]): inactive
17 | O=C1OC(O)C(NCc2cn(-c3ccc(F)c(Cl)c3)nn2)=C1Cl (stereo not given) | 35.5 µM | 10.6 µM | 78 µM | 7.38 | –
18 | Cc1ccc(-n2cc(CNC3=C(Cl)C(=O)OC3O)nn2)cc1 (stereo not given) | ≥ 50 µM | – | – | – | inhibition (Leishmania donovani [2]): inactive
19 | O=C1OC(O)C(NCc2cn(-c3ccc(Cl)cc3)nn2)=C1Cl (stereo not given) | ≥ 50 µM | ≥ 50 µM | – | – | –
20 | O=C1OC(O)C(NCc2cn(-c3ccc(Cl)c(Cl)c3)nn2)=C1Cl (stereo not given) | 34.1 µM | 8.63 µM | 84.2 µM | 9.75 | inhibition (INH) (Brugia malayi): 52%
21 | Cc1ccc(-n2cc(CNC3=C(Cl)C(=O)OC3O)nn2)cc1F (stereo not given) | ≥ 50 µM | ≥ 20 µM | – | – | inhibition (INH) (Brugia malayi): 66%
22 | O=C1OC(O)C(NCc2cn(-c3ccccc3[N+](=O)[O-])nn2)=C1Cl (stereo not given) | ≥ 50 µM | ≥ 25 µM | – | – | –
23 | CCc1ccc(-n2cc(CNC3=C(Cl)C(=O)OC3O)nn2)cc1 (stereo not given) | ≥ 50 µM | – | – | – | inhibition (Leishmania donovani [2]): inactive
24 | CC(C)c1ccc(-n2cc(CNC3=C(Cl)C(=O)OC3O)nn2)cc1 (stereo not given) | – | ≥ 50 µM | – | – | inhibition (Leishmania donovani [1]): inactive
25 | O=C1OC(O)C(NCc2cn(-c3ccc(F)cc3)nn2)=C1Cl (stereo not given) | ≥ 50 µM | – | – | – | inhibition (Leishmania donovani [2]): inactive; IC50 (Plasmodium falciparum): 4.42 µM

Source: ChEMBL document CHEMBL5329145, “Antileishmanial evaluation of triazole-butenolide conjugates: design, synthesis, in vitro screening, SAR and in silico ADME predictions” (RSC Med Chem, 2023)
